Source: ChEMBL document CHEMBL3576777, “Hypocoprins A-C: new sesquiterpenoids from the coprophilous fungus Hypocopra rostrata” (J Nat Prod, 2015)
Activity calls are given as the source filed them. No cut-off for these calls is given here.

Tests used:
Staphylococcus aureus [1] = assay: Antibacterial activity against Staphylococcus aureus ATCC 29213 at 200 ug/disk by agar disk diffusion method; assay type: functional; details: read-out: DIZ
Procedure, shortened: (§1)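 Agar disk diffusion following standard protocols; test material applied at 200 μg/disk; gentamicin at 20 μg/disk served as the standard. Organisms: S. aureus ATCC 29213, B. subtilis ATCC 6051, E. coli ATCC 25922 and C. albicans ATCC 14053. Read-out was the diameter of the inhibitory zone in mm.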

Bacillus subtilis [2] = assay: Antibacterial activity against Bacillus subtilis ATCC 6051 at 200 ug/disk by agar disk diffusion method; assay type: functional; details: read-out: DIZ; procedure, shortened: as §1
Escherichia coli [3] = assay: Antibacterial activity against Escherichia coli ATCC 25922 at 200 ug/disk by agar disk diffusion method; assay type: functional, organism-based; procedure, shortened: as §1
Candida albicans [4] = assay: Antifungal activity against Candida albicans ATCC 14053 at 200 ug/disk by agar disk diffusion method; assay type: functional, organism-based; procedure, shortened: as §1
U2OS = assay: Cytotoxicity against human U2OS cells assessed as cell viability after 48 hrs by CellTiter-Blue assay; assay type: functional, cell-based
Procedure, shortened: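 Human osteosarcoma U2OS cells were seeded at 250 cells per well in 384-well format and incubated overnight. Each well received 50 nL of a 10 mM DMSO stock, in duplicate, then 48 h at 37 °C. CellTiter-Blue reagent was added, followed by a further 22 h at 37 °C. […] was read at 530/580 nm.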

Staphylococcus aureus [5] = assay: Antibacterial activity against Staphylococcus aureus ATCC 29213 by agar disk diffusion method; assay type: functional; procedure, shortened: as §1
Bacillus subtilis [6] = assay: Antibacterial activity against Bacillus subtilis ATCC 6051 by agar disk diffusion method; assay type: functional, organism-based; procedure, shortened: as §1
Escherichia coli [7] = assay: Antibacterial activity against Escherichia coli ATCC 25922 by agar disk diffusion method; assay type: functional, organism-based; procedure, shortened: as §1
Candida albicans [8] = assay: Antifungal activity against Candida albicans ATCC 14053 by agar disk diffusion method; assay type: functional, organism-based; procedure, shortened: as §1

Compound	zone of inhibition at 200 µg/disc (Staphylococcus aureus [1]) [mm]	zone of inhibition at 200 µg/disc (Bacillus subtilis [2]) [mm]	Activity (Escherichia coli [3])	Activity (Candida albicans [4])	IC50 (U2OS) [µM]	Activity (Staphylococcus aureus [5])	Activity (Bacillus subtilis [6])	Activity (Escherichia coli [7])	Activity (Candida albicans [8])	diameter of the inhibition zone (DIZ) (Staphylococcus aureus [5]) [mm]
C/C1=C\CC[C@](C)(O)[C@H]2C[C@@H]2C(C)(C)C[C@H]1O	13	13	inactive	inactive	> 10					
C=C1CC/C=C(\C)[C@H](O)CC(C)(C)[C@H]2C[C@H]12					> 10	inactive	inactive	inactive	inactive	
C/C1=C\C[C@@H](O)[C@](C)(O)[C@H]2C[C@@H]2C(C)(C)C[C@H]1O					> 10					9
